Converted amounts (≈) assume the structure as drawn. Counter-ions that a name gives are not always drawn. The source made the active and inactive calls. The rule behind the calls is not given here.
Key:
[1] = biological target: T1, Inosine-5'-monophosphate dehydrogenase 2 (Homo sapiens, UniProt P12268); experiment: Inhibition of human IMPDH2 using IMP at 10 uM as substrate in presence of NAD+ after 30 mins relative to control
How it was run: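 Purchased purified hIMPDH2, 0.15 mU/well, in 100 mM Tris-HCl pH 8.6, 100 mM KCl, 5 mM DTT and 4% v/v DMSO. Started with 0.2 mM IMP plus 0.2 mM NAD+ and run 30 min at 37 °C. NADH read at 340 nm. Screen at 10 µM gave % inhibition.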

[2] = system: U-87 MG; experiment: Cytotoxicity against human U87MG cells assessed as reduction in cell viability after 48 hrs by MTT assay; format: functional, cell-based, U-87MG ATCC
How it was run: (§1)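 Cells grown in DMEM with 10% FBS and penicillin-streptomycin at 37 °C, 5% CO2. Seeded at 10,000 (MDA-MB-231), 8,000 (DU145) or 5,000 (U87 MG) cells/well. Treated 24 hr later with 0.01–100 µM, each dilution in triplicate, DMSO vehicle. After 48 hr, MTT (5 mg/mL) for 4 hr, formazan dissolved in DMSO. Absorbance read at 540 nm with 630 nm background. IC50 taken from mean of triplicate readings.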

[3] = Cytotoxicity against mouse NIH/3T3 cells assessed as cell viability at 10 uM after 48 hrs by MTT assay relative to control; format: cell-based, NIH3T3; conditions: read-out: Activity
How it was run: (§2)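 NIH-3T3 mouse embryonic fibroblasts grown in DMEM with 10% FBS and penicillin-streptomycin at 37 °C, 5% CO2. Seeded at 10,000 cells/well and dosed after 24 hr, DMSO vehicle, triplicate wells. After 48 hr exposure, MTT (5 mg/mL) added for 4 hr and formazan dissolved in DMSO. Absorbance read at 540/630 nm. Viability expressed as % of control, mean ± SD.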

[4] = Cytotoxicity against human PBMC assessed as cell viability at 10 uM after 48 hrs by MTT assay relative to control; format: cell-based; conditions: read-out: Activity
[5] = system: DU-145; experiment: Cytotoxicity against human DU145 cells assessed as reduction in cell viability after 48 hrs by MTT assay; format: functional, cell-based; conditions: DU-145, 48 h; how it was run: as §1
[6] = system: MDA-MB-231; experiment: Cytotoxicity against human MDA-MB-231 cells assessed as reduction in cell viability after 48 hrs by MTT assay; format: functional, cell-based; conditions: MDA-MB-231, 48 h; how it was run: as §1
[7] = Cytotoxicity against mouse NIH/3T3 cells assessed as cell viability at 100 uM after 48 hrs by MTT assay relative to control; format: cell-based, NIH3T3; conditions: read-out: Activity; how it was run: as §2
[8] = biological target: T1, Inosine-5'-monophosphate dehydrogenase 2; experiment: Inhibition of human IMPDH2 using IMP as substrate in presence of NAD+ after 30 mins
How it was run: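 Purchased purified hIMPDH2, 0.15 mU/well, in 100 mM Tris-HCl pH 8.6, 100 mM KCl, 5 mM DTT and 4% v/v DMSO. Started with 0.2 mM IMP plus 0.2 mM NAD+ and run 30 min at 37 °C. NADH read at 340 nm.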

[9] = system: U-87 MG; experiment: Potency index, ratio of mycophenolic acid IC50 to compound IC50 for cytotoxicity against human U87MG cells; format: functional, U-87MG ATCC
[10] = Octanol-buffer partition coefficient, log D of the compound at pH 7.4 after 2 hrs by HPLC analysis; format: physicochemical
How it was run: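 DMSO stock added to pre-saturated 1:1 1-octanol/pH 7.4 buffer and shaken 2 hr at 37 °C, 200 rpm. Phases separated and each quantified by HPLC on a C18 column with isocratic acetonitrile:water 80:20 at 1 mL/min. logD7.4 taken from the octanol-to-buffer concentration ratio.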

[11] = Solubility in pH 7.4 sodium phosphate buffer after 2 hrs by HPLC analysis; format: physicochemical; conditions: read-out: -log(solubility) (converted)
How it was run: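 DMSO stock diluted 1:100 into 50 mM sodium phosphate, pH 7.4, and shaken 2 hr at 37 °C, 200 rpm. Centrifuged 20 min at 4000 rpm; supernatant diluted 1:1 with acetonitrile and filtered. Quantified by C18 HPLC (acetonitrile:water 80:20, isocratic) against a calibration curve of 0.78–100 µM made in 1:1 buffer/acetonitrile.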

[12] = system: MDA-MB-231; experiment: Potency index, ratio of mycophenolic acid IC50 to compound IC50 for cytotoxicity against human MDA-MB-231 cells; format: functional
[13] = system: DU-145; experiment: Potency index, ratio of mycophenolic acid IC50 to compound IC50 for cytotoxicity against human DU145 cells; format: functional

COc1ccc(/C=C/C(=O)c2ccc(OCC(=O)NCc3ccc4c(c3)OCO4)cc2)cc1OC
inhibition [1]: inactive

COc1c(C)c2c(c(O)c1C/C=C(\C)CCC(=O)O)C(=O)OC2 [MYCOPHENOLIC ACID]
IC50 [2]: 10700 nM | viability at 48 h, 10 µM [3]: 65.2% | viability at 48 h, 10 µM [4]: 63% | IC50 [5]: 2940 nM | IC50 [6]: 4380 nM | viability at 48 h, 100 µM [7]: 40.7%

COc1ccc(/C=C/C(=O)c2ccc(OCC(=O)Nc3ccc4c(c3)COC4=O)cc2)cc1
IC50 [8]: 660 nM | IC50 [2]: 4900 nM | viability at 48 h, 10 µM [3]: 90.9% | viability at 48 h, 10 µM [4]: 86% | IC50 [5]: 2130 nM | IC50 [6]: 3030 nM | inhibition [1]: 95.6% | viability at 48 h, 100 µM [7]: 63.7%

O=C(COc1ccc(C(=O)/C=C/c2ccc(Cl)cc2)cc1)Nc1ccc2c(c1)COC2=O
inhibition [1]: 62.1%

O=C(COc1ccc(C(=O)/C=C/c2ccccc2)cc1)Nc1ccc2c(c1)COC2=O
IC50 [8]: 790 nM | inhibition [1]: 79.1%

CCOc1ccc(/C=C/C(=O)c2ccc(OCC(=O)NCc3ccc4c(c3)OCO4)cc2)cc1
inhibition [1]: inactive

COc1cccc(/C=C/C(=O)c2ccc(OCC(=O)Nc3ccc(OC)c(OC)c3)cc2)c1
inhibition [1]: 28.8%

COc1ccc(NC(=O)COc2ccc(C(=O)/C=C/c3c(F)cccc3F)cc2)cc1OC
inhibition [1]: 35.9%

COc1cc(/C=C/C(=O)c2ccc(OCC(=O)NCc3ccc4c(c3)OCO4)cc2)cc(OC)c1OC
inhibition [1]: inactive

COc1ccc(NC(=O)COc2ccc(C(=O)/C=C/c3ccco3)cc2)cc1OC
inhibition [1]: 21.3%

O=C(COc1ccc(C(=O)/C=C/c2cccs2)cc1)Nc1ccc2c(c1)COC2=O
IC50 [8]: 4540 nM | inhibition [1]: 76.3%

COc1ccc(/C=C/C(=O)c2cccc(OCC(=O)Nc3ccc(OC)c(OC)c3)c2)cc1OC
inhibition [1]: 23.3%

O=C(COc1ccc(C(=O)/C=C/c2c(F)cccc2F)cc1)Nc1ccc2c(c1)COC2=O
IC50 [8]: 360 nM | IC50 [2]: 3670 nM | viability at 48 h, 10 µM [3]: 98.5% | viability at 48 h, 10 µM [4]: 77% | Ratio IC50 [9]: 3 | IC50 [5]: 1900 nM | logD at 2 h [10]: 2.99 | IC50 [6]: 2410 nM | inhibition [1]: 94.2% | viability at 48 h, 100 µM [7]: 70.2% | solubility at 2 h [11]: 1.55 µM (≈ 0.696 µg/mL)

O=C(COc1ccc(C(=O)/C=C/c2ccco2)cc1)Nc1ccc2c(c1)COC2=O
inhibition [1]: 57.3%

O=C(COc1cccc(C(=O)/C=C/c2ccccc2)c1)Nc1ccc2c(c1)COC2=O
Ratio IC50 [12]: 4 | IC50 [8]: 430 nM | IC50 [2]: 3970 nM | viability at 48 h, 10 µM [3]: 96.7% | Ratio IC50 [13]: 1.7 | IC50 [5]: 1750 nM | logD at 2 h [10]: 2.79 | IC50 [6]: 1100 nM | inhibition [1]: 93.7% | viability at 48 h, 100 µM [7]: 67.6% | solubility at 2 h [11]: 1.55 µM (≈ 0.64 µg/mL)

O=C(COc1ccc(C(=O)/C=C/c2c(F)cccc2F)cc1)NCc1ccc2c(c1)OCO2
inhibition [1]: inactive

O=C(COc1ccc(C(=O)/C=C/c2ccc([N+](=O)[O-])cc2)cc1)Nc1ccc2c(c1)COC2=O
inhibition [1]: 63.2%

COc1ccc(NC(=O)COc2ccc(C(=O)/C=C/c3cc(OC)c(OC)c(OC)c3)cc2)cc1OC
inhibition [1]: 20.6%

COc1ccc(/C=C/C(=O)c2ccc(OCC(=O)NCc3ccc4c(c3)OCO4)cc2)cc1
inhibition [1]: inactive

O=C(COc1ccc(C(=O)/C=C/c2ccc(OCc3ccc(Cl)cc3)cc2)cc1)Nc1ccc2c(c1)COC2=O
inhibition [1]: 39.1%

COc1ccc(NC(=O)COc2ccc(C(=O)/C=C/c3ccccc3Cl)cc2)cc1OC
inhibition [1]: 25.7%

O=C(COc1ccc(C(=O)/C=C/c2ccc(OCc3ccccc3)cc2)cc1)Nc1ccc2c(c1)COC2=O
inhibition [1]: 52.2%

COc1ccc(NC(=O)COc2ccc(C(=O)/C=C/c3ccc(Cl)cc3)cc2)cc1OC
inhibition [1]: 30.1%

CCOc1ccc(/C=C/C(=O)c2ccc(OCC(=O)Nc3ccc4c(c3)COC4=O)cc2)cc1
inhibition [1]: 65.5%

O=C(COc1ccc(/C=C/C(=O)c2ccc(F)cc2)cc1)Nc1ccc2c(c1)COC2=O
IC50 [8]: 570 nM | IC50 [2]: 6050 nM | viability at 48 h, 10 µM [3]: 90.3% | IC50 [5]: 6880 nM | IC50 [6]: 5420 nM | inhibition [1]: 87.9% | viability at 48 h, 100 µM [7]: 80.2%

COc1ccc(/C=C/C(=O)c2ccc(OCC(=O)Nc3ccc(OC)c(OC)c3)cc2)cc1
inhibition [1]: 33.6%

COc1ccc(NC(=O)COc2ccc(C(=O)/C=C/c3cccs3)cc2)cc1OC
inhibition [1]: 24.5%

COc1ccc(/C=C/C(=O)c2ccc(OCC(=O)Nc3ccc4c(c3)COC4=O)cc2)cc1OC
inhibition [1]: 65.5%

COc1cc(C(=O)/C=C/c2cc(OC)c(OC)c(OC)c2)ccc1OCC(=O)Nc1ccc2c(c1)COC2=O
inhibition [1]: 19.9%

O=C(COc1ccc(C(=O)/C=C/c2ccccc2Cl)cc1)Nc1ccc2c(c1)COC2=O
inhibition [1]: 59.5%

O=C(COc1ccc(C(=O)/C=C/c2ccc(OCc3ccc(Cl)cc3Cl)cc2)cc1)Nc1ccc2c(c1)COC2=O
inhibition [1]: 36.7%

CCOc1ccc(/C=C/C(=O)c2ccc(OCC(=O)Nc3ccc(OC)c(OC)c3)cc2)cc1
inhibition [1]: 63.5%

COc1cccc(/C=C/C(=O)c2ccc(OCC(=O)Nc3ccc4c(c3)COC4=O)cc2)c1
IC50 [8]: 360 nM | IC50 [2]: 5750 nM | viability at 48 h, 10 µM [3]: 87.1% | IC50 [5]: 2550 nM | IC50 [6]: 3420 nM | inhibition [1]: 91.5% | viability at 48 h, 100 µM [7]: 62.6%

COc1cccc2c1C(=O)c1c(O)c3c(c(O)c1C2=O)C[C@@](O)(C(=O)CO)C[C@@H]3O[C@H]1C[C@H](N)[C@H](O)[C@H](C)O1 [DOXORUBICIN HYDROCHLORIDE]
IC50 [2]: 110 nM | viability at 48 h, 10 µM [3]: 15.6% | IC50 [5]: 210 nM | IC50 [6]: 540 nM | viability at 48 h, 100 µM [7]: 6.73%

CCCOc1ccc(/C=C/C(=O)c2ccc(OCC(=O)Nc3ccc4c(c3)COC4=O)cc2)cc1
inhibition [1]: 60.1%

COc1cc(/C=C/C(=O)c2ccc(OCC(=O)Nc3ccc4c(c3)COC4=O)cc2)cc(OC)c1OC
IC50 [8]: 7380 nM | inhibition [1]: 71.3%

COc1ccc(/C=C/C(=O)c2cccc(OCC(=O)Nc3ccc4c(c3)COC4=O)c2)cc1OC
inhibition [1]: 57%

COc1cc(/C=C/C(=O)c2cccc(OCC(=O)Nc3ccc4c(c3)COC4=O)c2)cc(OC)c1OC
inhibition [1]: 63.7%

CCCCOc1ccc(/C=C/C(=O)c2ccc(OCC(=O)Nc3ccc4c(c3)COC4=O)cc2)cc1
inhibition [1]: 57.7%
